Experimental data reported in ChEMBL document CHEMBL3045854, “Antifungal activity of 4-methyl-6-alkyl-2H-pyran-2-ones” (2006).
≈ marks a conversion by molar mass, not a printed value. Calls of active or inactive are those of the source. The calls are words filed in the database; no cut-off is given here.

Key:
[1] = system: Macrophomina phaseolina; experiment: Antifungal activity against Macrophomina phaseolina assessed as inhibition of fungal growth; assay type: functional; conditions: read-out: ED50 (the source's name)
Procedure, shortened: (§1)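 Poisoned food technique on PDA, final 250, 125, 100, 50, 25 and 10 µg/mL, diluted in acetone from a 1000 µg/mL stock; acetone-only control. A 5 mm × 5 mm plug from the growing edge of a 2-week-old colony was placed at plate centre and incubated at 28 °C until control plates were nearly fully grown. Colony diameter was measured; four replicates per treatment. Inhibition was Abbott-corrected and ED50 taken by probit analysis.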

[2] = system: Athelia rolfsii; experiment: Antifungal activity against Athelia rolfsii assessed as inhibition of fungal growth; assay type: functional; conditions: Agroathelia rolfsii; read-out: ED50 (the source's name); procedure, shortened: as §1
[3] = system: Globisporangium debaryanum; experiment: Antifungal activity against Pythium debaryanum assessed as inhibition of fungal growth; assay type: functional; conditions: read-out: ED50 (the source's name); procedure, shortened: as §1
[4] = system: Pythium aphanidermatum; experiment: Antifungal activity against Pythium aphanidermatum assessed as inhibition of fungal growth; assay type: functional; conditions: read-out: ED50 (the source's name); procedure, shortened: as §1
[5] = system: Macrophomina phaseolina; experiment: Antifungal activity against Rhizoctonia bataticola assessed as inhibition of fungal growth; assay type: functional; conditions: read-out: ED50 (the source's name); procedure, shortened: as §1
[6] = system: Rhizoctonia solani; experiment: Antifungal activity against Rhizoctonia solani Nees assessed as inhibition of fungal growth; assay type: functional; conditions: read-out: ED50 (the source's name); procedure, shortened: as §1
[7] = system: Athelia rolfsii; experiment: Antifungal activity against Athelia rolfsii in tomato plants grown on fungal infested soil assessed as healthy tomato plants stands at 0.364 mL ai/150 cm3 of soil measured 35 days after transplanting; assay type: functional, Agroathelia rolfsii
Procedure, shortened: (§2)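 Greenhouse tomato seedlings in sieved, autoclaved composted soil infested with S. rolfsii chlamydospore inoculum (potato dextrose broth, 27 °C 7 days, then water, 20 °C 3-4 weeks; 10 flasks per 2.5 kg soil; incubated ~25 °C 5-7 days). Moistened infested soil treated with fungicide per 150 cm3 soil. Checks were uninfested soil and untreated infested soil. Wilting and mortality scored weekly to 35 days; proportion symptomless plants; repeated-measures ANOVA.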

[8] = system: Athelia rolfsii; experiment: Antifungal activity against Athelia rolfsii in tomato plants grown on fungal infested soil assessed as healthy tomato plants stands at 0.728 mL ai/150 cm3 of soil measured 35 days after transplanting; assay type: functional, Agroathelia rolfsii; procedure, shortened: as §2
[9] = system: Athelia rolfsii; experiment: Antifungal activity against Athelia rolfsii in tomato plants grown on fungal infested soil assessed as healthy tomato plants stands at 1.46 mL ai/150 cm3 of soil measured 35 days after transplanting; assay type: functional, Agroathelia rolfsii; procedure, shortened: as §2
[10] = system: Athelia rolfsii; experiment: Antifungal activity against Athelia rolfsii in tomato plants grown on fungal infested soil assessed as healthy tomato plants stands at 10 % aqueous emulsion of compound measured 35 days after transplanting; assay type: functional, Agroathelia rolfsii
Procedure, shortened: (§3)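 Tomato greenhouse test. S. rolfsii was grown in potato dextrose broth, then held in water at 20 °C for 3-4 weeks. Inoculum was mixed into autoclaved composted soil (10 flasks per 2.5 kg) and kept about 5-7 days at roughly 25 °C. Aqueous emulsion was incorporated at 5.0 mL per 150 cm3 of soil. Wilting and mortality were scored weekly after transplanting and given as the proportion of symptomless plants. Controls were uninfested soil and infested untreated soil; analysed as repeated measures ANOVA.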

[11] = system: Athelia rolfsii; experiment: Antifungal activity against Athelia rolfsii in tomato plants grown on fungal infested soil assessed as healthy tomato plants stands at 1 % aqueous emulsion of compound measured 35 days after transplanting; assay type: functional, organism-based; conditions: Agroathelia rolfsii; procedure, shortened: as §3
[12] = system: Athelia rolfsii; experiment: Antifungal activity against Athelia rolfsii in tomato plants grown on fungal infested soil assessed as healthy tomato plants stands at 5 % aqueous emulsion of compound measured 35 days after transplanting; assay type: functional, Agroathelia rolfsii; procedure, shortened: as §3
[13] = system: Athelia rolfsii; experiment: Antifungal activity against Athelia rolfsii in tomato plants grown on fungal infested soil assessed as healthy tomato plants stands at 1 % aqueous emulsion of compound measured 7 days after transplanting; assay type: functional, Agroathelia rolfsii; procedure, shortened: as §3

CCCCC(O)(Cn1cncn1)c1ccc(Cl)cc1Cl (stereo not given) [HEXACONAZOLE] gave an EC50 [1] of 10.5 µg/mL (≈ 33.5 µM), an EC50 [2] of 18.3 µg/mL (≈ 58.4 µM) and an EC50 [3] of 12.3 µg/mL (≈ 39.1 µM). The EC50 [4] was 8.47 µg/mL (≈ 27 µM), the EC50 [5] was 4.36 µg/mL (≈ 13.9 µM) and the EC50 [6] was 13 µg/mL (≈ 41.2 µM).

With CCCCc1cc(C)cc(=O)o1 the EC50 [1] was 235 µg/mL (≈ 1410 µM), the EC50 [2] was 78 µg/mL (≈ 469 µM) and the EC50 [3] was 143 µg/mL (≈ 859 µM). For the same compound, the EC50 [4] was 227 µg/mL (≈ 1370 µM), the EC50 [5] was 212 µg/mL (≈ 1280 µM) and the EC50 [6] was 50.1 µg/mL (≈ 301 µM).

In the case of Cc1cc(CC(C)C)oc(=O)c1, the EC50 [1] is reported as 47.3 µg/mL (≈ 284 µM), the EC50 [2] is reported as 39.5 µg/mL (≈ 237 µM) and the EC50 [3] is reported as 37 µg/mL (≈ 223 µM). It also gave an EC50 [4] of 52.4 µg/mL (≈ 315 µM), an EC50 [5] of 68.4 µg/mL (≈ 412 µM) and an EC50 [6] of 48.7 µg/mL (≈ 293 µM).

COCC(=O)N(c1c(C)cccc1C)C(C)C(=O)OC (stereo not given) [METALAXYL] showed an Activity [7] of 34.3 µg/mL, an Activity [8] of 60 µg/mL and an Activity [9] of 90.3 µg/mL.

CCCc1cc(C)cc(=O)o1 gave an EC50 [1] of 329 µg/mL (≈ 2160 µM), an EC50 [2] of 251 µg/mL (≈ 1650 µM) and an EC50 [3] of 288 µg/mL (≈ 1890 µM). For the same compound, the EC50 [4] was 573 µg/mL (≈ 3760 µM), the EC50 [5] was 562 µg/mL (≈ 3700 µM) and the EC50 [6] was 149 µg/mL (≈ 982 µM).

Cc1cc(CCl)oc(=O)c1 showed an EC50 [1] of 72.1 µg/mL (≈ 455 µM), an EC50 [2] of 46.9 µg/mL (≈ 296 µM) and an EC50 [3] of 102 µg/mL (≈ 643 µM). The EC50 [4] was 122 µg/mL (≈ 769 µM), the EC50 [5] was 111 µg/mL (≈ 701 µM) and the EC50 [6] was 22.8 µg/mL (≈ 143 µM).

Compound CCCCCCCCCCc1cc(C)cc(=O)o1 has an EC50 [1] of 548 µg/mL (≈ 2190 µM), an EC50 [2] of 562 µg/mL (≈ 2250 µM) and an EC50 [3] of 594 µg/mL (≈ 2370 µM). It also gave an EC50 [4] of 287 µg/mL (≈ 1150 µM), an EC50 [5] of 649 µg/mL (≈ 2590 µM) and an EC50 [6] of 267 µg/mL (≈ 1070 µM).

For CCCCCCCCCc1cc(C)cc(=O)o1, the EC50 [1] was 352 µg/mL (≈ 1490 µM), the EC50 [2] was 397 µg/mL (≈ 1680 µM) and the EC50 [3] was 284 µg/mL (≈ 1200 µM). For the same compound, the EC50 [4] was 204 µg/mL (≈ 863 µM), the EC50 [5] was 213 µg/mL (≈ 900 µM) and the EC50 [6] was 130 µg/mL (≈ 551 µM).

CCCCCCc1cc(C)cc(=O)o1 was tested, and the EC50 [1] was 31 µg/mL (≈ 159 µM), the EC50 [2] was 15.1 µg/mL (≈ 77.7 µM) and the Activity [10] was 92.4%. For the same compound, the Activity [11] was “inactive”, the Activity [12] was greater than 60% and the Activity [13] was 20%. The EC50 [3] was 14.9 µg/mL (≈ 76.7 µM), the EC50 [4] was 16.6 µg/mL (≈ 85.5 µM) and the EC50 [5] was 24.5 µg/mL (≈ 126 µM). The EC50 [6] was 18.7 µg/mL (≈ 96 µM).

C=C(C)c1cc(C)cc(=O)o1 gave an EC50 [1] of 338 µg/mL (≈ 2250 µM), an EC50 [2] of 180 µg/mL (≈ 1200 µM) and an EC50 [3] of 189 µg/mL (≈ 1260 µM). For the same compound, the EC50 [4] was 337 µg/mL (≈ 2240 µM), the EC50 [5] was 374 µg/mL (≈ 2490 µM) and the EC50 [6] was 206 µg/mL (≈ 1370 µM).

Compound CCCCCCCc1cc(C)cc(=O)o1 has an EC50 [1] of 82.2 µg/mL (≈ 394 µM), an EC50 [2] of 30.7 µg/mL (≈ 147 µM) and an EC50 [3] of 71.7 µg/mL (≈ 344 µM). The EC50 [4] was 74.6 µg/mL (≈ 358 µM), the EC50 [5] was 47 µg/mL (≈ 226 µM) and the EC50 [6] was 45 µg/mL (≈ 216 µM).

Cc1cc(C(C)C)oc(=O)c1 gave an EC50 [1] of 1210 µg/mL (≈ 7930 µM), an EC50 [2] of 313 µg/mL (≈ 2060 µM) and an EC50 [3] of 437 µg/mL (≈ 2870 µM). The EC50 [4] was 475 µg/mL (≈ 3120 µM), the EC50 [5] was 403 µg/mL (≈ 2650 µM) and the EC50 [6] was 437 µg/mL (≈ 2870 µM).

Work on CCCCCc1cc(C)cc(=O)o1 yielded an EC50 [1] of 36.8 µg/mL (≈ 204 µM), an EC50 [2] of 22.4 µg/mL (≈ 125 µM) and an EC50 [3] of 20.6 µg/mL (≈ 114 µM). The EC50 [4] was 39.1 µg/mL (≈ 217 µM), the EC50 [5] was 34.2 µg/mL (≈ 190 µM) and the EC50 [6] was 34.5 µg/mL (≈ 191 µM).

CCCCC(CC)c1cc(C)cc(=O)o1 (stereo not given) showed an EC50 [1] of 262 µg/mL (≈ 1260 µM), an EC50 [2] of 349 µg/mL (≈ 1680 µM) and an EC50 [3] of 151 µg/mL (≈ 725 µM). The EC50 [4] was 277 µg/mL (≈ 1330 µM), the EC50 [5] was 303 µg/mL (≈ 1460 µM) and the EC50 [6] was 184 µg/mL (≈ 882 µM).

With Cc1cc(C)oc(=O)c1 the EC50 [1] was 824 µg/mL (≈ 6630 µM), the EC50 [2] was 713 µg/mL (≈ 5740 µM) and the EC50 [3] was 1140 µg/mL (≈ 9190 µM). The EC50 [4] was 451 µg/mL (≈ 3630 µM), the EC50 [5] was 1190 µg/mL (≈ 9550 µM) and the EC50 [6] was 493 µg/mL (≈ 3970 µM).

CCc1cc(C)cc(=O)o1 was tested, and the EC50 [1] was 267 µg/mL (≈ 1940 µM), the EC50 [2] was 665 µg/mL (≈ 4820 µM) and the EC50 [3] was 580 µg/mL (≈ 4200 µM). The EC50 [4] was 408 µg/mL (≈ 2950 µM), the EC50 [5] was 626 µg/mL (≈ 4530 µM) and the EC50 [6] was 690 µg/mL (≈ 5000 µM).

CC(C)=Cc1cc(C)cc(=O)o1 was tested, and the EC50 [1] was 377 µg/mL (≈ 2300 µM), the EC50 [2] was 323 µg/mL (≈ 1960 µM) and the EC50 [3] was 264 µg/mL (≈ 1610 µM). It also gave an EC50 [4] of 206 µg/mL (≈ 1250 µM), an EC50 [5] of 328 µg/mL (≈ 2000 µM) and an EC50 [6] of 286 µg/mL (≈ 1740 µM).

For C/C=C/c1cc(C)cc(=O)o1, the EC50 [1] was 276 µg/mL (≈ 1840 µM), the EC50 [2] was 404 µg/mL (≈ 2690 µM) and the EC50 [3] was 95.5 µg/mL (≈ 636 µM). It also gave an EC50 [4] of 102 µg/mL (≈ 680 µM), an EC50 [5] of 361 µg/mL (≈ 2400 µM) and an EC50 [6] of 294 µg/mL (≈ 1950 µM).

For CCCCCCCCc1cc(C)cc(=O)o1, the EC50 [1] was 164 µg/mL (≈ 737 µM), the EC50 [2] was 122 µg/mL (≈ 548 µM) and the EC50 [3] was 175 µg/mL (≈ 786 µM). It also gave an EC50 [4] of 124 µg/mL (≈ 557 µM), an EC50 [5] of 132 µg/mL (≈ 595 µM) and an EC50 [6] of 116 µg/mL (≈ 521 µM).
